PGC1a acetyl inh: inhibitors of PGC1a acetylation signal, primary screen, cell-based, U2OS, AlphaScreen, inhibitor mode. AlphaScreen anti-acetyl-lysine; with virally co-expressed GCN5 acetyltransferase. inhibition, % at 15.6 µM. actives 0.17% (n = 350,000);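 active means every replicate shows inhibition of at least 40%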;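 further: 0% = neutral control wells and 100% = positive control wells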
HIV Env fusion: inhibitors of HIV-1 Env-driven cell-cell fusion, primary screen, HeLa-JRFL effector, CEM21 target cells, luciferase | inhibition, % at 12.3 µM | actives 1.1% (n = 360,000);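 active means mean replicate inhibition score of at least 50 and every replicate individually at or above 50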;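 further: 0% = plate neutral controls and 100% = maraviroc near 300 nM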
FGF22 binding: binders of human FGF22 protein, primary screen, FGF22 synaptogenesis inhibitor project, biophysical, thermal shift, single point. Fibroblast growth factor 22 (Homo sapiens), Q9HCT0. recombinant FGF22 thermal shift, SYPRO orange fluorescence; percent of sucrose octasulfate shift, DMSO zero. activity (Tm shift, normalised), % at 9.99 µM. actives 1.5% (n = 340,000). AID 651658, 2012;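 active means mean Tm shift, scaled 0 neutral to 100 positive control, at about 1.3% or above, every replicate too, limit read from the data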
Ecoli rRNA inh: reduced GFP signal of wild-type E. coli, primary screen, bacterial rRNA inhibitor project, GFP/RFP fluorescence, OD600, single point; AID 720706, 2013; GFP signal change (wild-type ribosome), % (no concentration beside the values); E. coli WT GFP vs humanized-ribosome RFP mutants, 24 h; stronger effect = lower value; DMSO median 0, no signal -100; actives 1.6% (n = 350,000);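 active means significant combined selectivity score with lowered wild-type GFP, culture density cut under 30%, mutant RFP and density less affected; inactive means any of these conditions unmet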
ERAP1 HTS inh: human ERAP1 aminopeptidase inhibitors, primary screen, biochemical, single point, plate reader. recombinant ERAP1, Leu-AMC fluorescence, 60 min. inhibition, % at 10.7 µM. actives 0.15% (n = 340,000);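 active means mean replicate inhibition of at least 30%, or all replicates individually reaching that 30% level; inactive means mean below 30% and not every replicate reaching it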;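 further: 0% = neutral control wells and 100% = L-leucinethiol positive control wells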
Target sequence (Q9NZ08 whole entry, looked up): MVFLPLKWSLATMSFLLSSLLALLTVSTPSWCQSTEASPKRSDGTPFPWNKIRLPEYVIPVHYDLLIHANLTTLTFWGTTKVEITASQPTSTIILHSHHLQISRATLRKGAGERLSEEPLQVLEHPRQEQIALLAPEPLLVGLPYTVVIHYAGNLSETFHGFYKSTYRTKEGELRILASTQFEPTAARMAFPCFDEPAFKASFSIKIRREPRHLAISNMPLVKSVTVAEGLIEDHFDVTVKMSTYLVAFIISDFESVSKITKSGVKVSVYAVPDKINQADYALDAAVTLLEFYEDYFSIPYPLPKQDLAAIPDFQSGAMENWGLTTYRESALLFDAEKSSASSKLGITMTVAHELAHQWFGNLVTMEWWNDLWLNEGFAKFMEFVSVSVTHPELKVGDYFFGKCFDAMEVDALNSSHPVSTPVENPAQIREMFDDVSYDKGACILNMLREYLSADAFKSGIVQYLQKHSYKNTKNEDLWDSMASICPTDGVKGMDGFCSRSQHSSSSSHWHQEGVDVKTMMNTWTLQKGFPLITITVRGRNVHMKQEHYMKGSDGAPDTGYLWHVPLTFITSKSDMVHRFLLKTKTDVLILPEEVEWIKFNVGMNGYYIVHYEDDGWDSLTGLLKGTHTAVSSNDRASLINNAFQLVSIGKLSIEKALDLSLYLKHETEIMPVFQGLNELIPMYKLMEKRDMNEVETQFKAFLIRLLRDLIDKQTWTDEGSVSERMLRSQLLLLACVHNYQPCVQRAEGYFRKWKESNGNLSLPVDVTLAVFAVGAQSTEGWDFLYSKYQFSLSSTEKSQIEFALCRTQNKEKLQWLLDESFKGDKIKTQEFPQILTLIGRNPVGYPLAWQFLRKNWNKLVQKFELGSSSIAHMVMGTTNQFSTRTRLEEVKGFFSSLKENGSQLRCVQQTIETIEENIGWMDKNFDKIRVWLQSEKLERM
Cneo AK release: Cryptococcus neoformans cell lysis inducers, primary screen, AK release luminescence, single concentration | C. neoformans lysis, adenylate kinase release luminescence, 4 h; normalised: neutral wells 0, clomiphene wells 100 | lysis activity, % at 15 µM | actives 0.2% (n = 360,000);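 active means mean lysis activity across replicates of at least 80%, whatever share of replicates individually reach that level; inactive means mean lysis activity below 80%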
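Assay system: C. neoformans cells. Amount: yeast cell density of 5 × 10^6 cells/mL. Technique: AK luminescence. Buffer or medium: YPD. Times: static 4 h at 37 °C with compound, 1 h detection. Dosing: single-point compound dose. Read-out: lysis from increased AK signal.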
An asterisk follows results filed as active; i = inactive; x = not tested or not shown; [ ] = another dose, or the depositor's remark. In the library only some 3.5% were active in any assay of this set; here they are far more common.

SMILES | PGC1a acetyl inh | HIV Env fusion | FGF22 binding | Ecoli rRNA inh | ERAP1 HTS inh | Cneo AK release
Cc1cc(NC(=O)CS(=O)(=O)c2cn(Cc3ccccc3Cl)c3ccccc23)no1 | -6 | 90* | x | x | x | 6
COc1ccc(-c2ccc(SCC(=O)Nc3cccc(C(C)=O)c3)nn2)cc1OC | -12 | -31 | 43* | -23 | -2 | -12
CC(=O)OC[C@]12CC[C@H]3[C@@](C)(CC[C@H]4C(C)(C)CCC[C@]34C)[C@@H]1CC(C1=CC(=O)OC1O)O2 (stereo partly specified) | 87* | x | 0 | x | 3 | 13
c1cncc(-c2ccnc3ncnn23)c1 | x | -52 | 43* | x | -4 | x
COc1cccc(-n2nnc3c(=O)n(CC(=O)Nc4ccccc4C)cnc32)c1 | x | -14 | 0 | 4 | -1 | -5
Cc1c(/C=N/NC(=O)CNc2ccccc2)c2ccccn2c1C(=O)c1ccncc1 | x | x | 0 | -20 | 4 | x
CCN(CC)CCCn1c(=S)[nH]c2cc(C(=O)OC)ccc2c1=O | x | -66 | x | x | x | x
CC(=O)Nc1ccccc1OCC(=O)NC(C)c1ccccc1 (stereo unspecified) | 0 | 17 | 1 | 5 | 1 | x
CCOC(=O)c1sc2nc3c(SCCC#N)cc(C(=O)c4cc(F)ccc4O)cn3c(=O)c2c1C | 2 | 35 | x | x | x | 1
O=c1[nH]c(CN2CCN(c3ccc(O)cc3)CC2)nc2scc(-c3ccc(Cl)cc3)c12 | x | -49 | 0 | -24* | 5 | x
CO[C@H](CN(C)C(=O)C1CCOCC1)[C@H](C)CN(C(=O)Nc1ccc(F)cc1)[C@H](C)CO | 10 | x | 0 | 1 | 1 | -3
O=C(CN=C1NS(=O)(=O)c2ccccc21)OCC(=O)c1cc(F)ccc1F | -10 | 12 | 43* | 9 | 6 | 2
CC(Oc1ccccc1)C(=O)NC1CCCCCCC1 (stereo unspecified) | x | 1 | 0 | 3 | 0 | 0
Nc1ccccc1N=Cc1ccc(-c2cccc(Cl)c2)o1 | -13 | -101 | 1 | -26* | -2 | -1
Cc1cc(C(=O)N(C)C)sc1-c1ccccc1 | -6 | x | x | x | x | -4
Nc1ccc2c(c1)C(=O)c1cc(N)c(Cl)cc1-2 | 6 | x | 43* | -19* | 1 | -4
CCCSC1=NN2CCCC(=O)N=C2S1 | 3 | -18 | 0 | 5 | -4 | -2
COc1ccc(CCN=C(N)NS(=O)(=O)c2cccs2)cc1 | x | 8 | 0 | 2 | 8 | x
Nc1c(Cl)cnc(C(Cl)(Cl)Cl)c1Cl | x | 3 | 43* | -26 | 0 | x
Cc1ccc(S(=O)(=O)N(C)C[C@H]2Oc3ccc(NC(=O)Nc4ccc(C(F)(F)F)cc4)cc3C(=O)N([C@H](C)CO)C[C@H]2C)cc1 | 5 | x | 2.7* | 2 | -5 | -1
CNC[C@@H]1Oc2ccc(NC(=O)CCC(F)(F)F)cc2CC(=O)N([C@@H](C)CO)C[C@@H]1C | 7 | -8[16.7 µM] | -1 | 0 | -2 | 7
COc1cc(OC)c(OC)cc1CCC(C)NCCC(c1ccccc1)c1ccccc1 (stereo unspecified) | x | 81* | 0 | -8 | -10 | -1
COc1ccc(N2C(=O)N3[C@H](c4ccc(Cl)cc4)[C@@H]4C(=O)N(C5CCCCC5)C(=O)[C@@H]4[C@]3(C)C2=O)cc1 | -6 | 85* | 0 | 11 | 2 | 0
Cc1cc(-c2ccc(C)c(S(=O)(=O)NCC3CCN(Cc4cccc(F)c4)CC3)c2)on1 | -19 | -2 | 0 | -21 | 1 | 53
COc1cccc(S(=O)(=O)N(C)C[C@@H]2OCc3ccccc3-c3ccccc3C(=O)N([C@@H](C)CO)C[C@@H]2C)c1 | -13 | 33[16.7 µM] | 0 | -3 | -2 | 100*
CCOc1c(C)cnc2c1c(=O)n(Cc1ccc(Cl)cc1)c(=O)n2C | x | 85* | 0 | 1 | 1 | 1
CCNc1nc(Oc2ccc(C(=O)OC)cc2)nc(N(C)C)n1 | -4 | x | x | x | x | x
CC(=O)n1cc(N(C(=O)CCl)c2ccc([N+](=O)[O-])cc2)c2ccccc21 | 12 | -37 | 0 | -36* | -2 | 1
